Experimental data reported in ChEMBL document CHEMBL3425488, “Novel histone deacetylase inhibitors induce growth arrest, apoptosis, and differentiation in sarcoma cancer stem cells” (J Med Chem, 2015).
Activity calls are given as the source filed them. No cut-off for these calls is given here.

What was measured:
[1] = system: HOS; experiment: Cytotoxicity against HOS cells assessed as cell viability at 10 to 100 uM after 72 hrs by MTT assay; type: functional, cell-based; details: Homo sapiens
[2] = system: MG-63; experiment: Cytotoxicity against human MG63 cells assessed as cell viability at 10 to 100 uM after 72 hrs by MTT assay; type: functional, cell-based
How it was run: (§1)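 Sarcosphere-derived CSC cultures exposed 72 h to concentrations from 100 μM down to 0.1 μM. Viability compared with DMSO-only treated cells. IC50 calculated by linear regression.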

[3] = system: RD; experiment: Cytotoxicity against human RD cells assessed as cell viability at 10 to 100 uM after 72 hrs by MTT assay; type: functional, cell-based
[4] = system: A204; experiment: Cytotoxicity against human A204 cells assessed as cell viability at 10 to 100 uM after 72 hrs by MTT assay; type: functional, cell-based
[5] = system: SK-ES1; experiment: Cytotoxicity against human SK-ES-1 cells assessed as cell viability at 10 to 100 uM after 72 hrs by MTT assay; type: functional, cell-based; how it was run: as §1
[6] = system: A673; experiment: Cytotoxicity against human A673 cells assessed as cell viability at 10 to 100 uM after 72 hrs by MTT assay; type: functional, cell-based; how it was run: as §1
[7] = Cytotoxicity against human MG63 cells assessed as inhibition of cell viability after 72 hrs by MTT assay; type: functional, MG-63
How it was run: (§2)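 Stem-like cells were taken from sarcosphere cultures and exposed for 72 h to concentrations from 100 μM down to 0.1 μM. Viability was compared with cells given DMSO vehicle alone. IC50 was calculated by linear regression of the dose-response curves.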

[8] = Cytotoxicity against human SK-ES-1 cells assessed as inhibition of cell viability after 72 hrs by MTT assay; type: functional, SK-ES1; how it was run: as §2

| SMILES | Activity [1] | Activity [2] | Activity [3] | Activity [4] | Activity [5] | Activity [6] | INH [7] | INH [8] |
| --- | --- | --- | --- | --- | --- | --- | --- | --- |
| O=c1nc2oc3ccc4ccccc4c3cc-2c(=O)n1-c1ccccc1 | Active | Active | Active | Active | Active | Active | – | – |
| Cn1c(/C=C/C(=O)NO)ccc1/C=C/C(=O)c1cccc(F)c1 | – | – | – | – | – | – | 38.3 µM | 50.7 µM |
